# Rows were chosen to be rich in hits. Some 1.7% of all compounds tested hit in one or more screens of this group.
# STEP block: blocks human striatal-enriched tyrosine phosphatase. AID 588621. actives 0.25% (n = 360,000). inhibition, % at 20 µM. P54829. recombinant STEP, OMFP fluorogenic substrate, fluorescence;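 active = inhibition at 20 µM, scaled per plate between control wells, above about 37%, limit read from the data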
#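 medium = Bis-Tris buffer pH 6.0, 2.5 mM DTT, 0.005% Tween 20 | test system = STEP (striatal-enriched tyrosine phosphatase) enzyme, cell-free | measure = normalized % inhibition | compound dosing = 20 µM, 1% DMSO | also added = 25 µM OMFP | schedule = reaction 20 min, ambient temperature | measured by = fluorescence read at 480 nm ex / 540 nm em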
# LMPTP block: LMPTP (human) inhibition; inhibition, % at 20 µM; actives 0.22% (n = 360,000); recombinant LMPTP-A, OMFP fluorogenic substrate, fluorescence intensity;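 active = compounds that cut the enzyme signal by at least half of the control window in the single-dose screen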
# Target sequence (P24666 whole entry, looked up): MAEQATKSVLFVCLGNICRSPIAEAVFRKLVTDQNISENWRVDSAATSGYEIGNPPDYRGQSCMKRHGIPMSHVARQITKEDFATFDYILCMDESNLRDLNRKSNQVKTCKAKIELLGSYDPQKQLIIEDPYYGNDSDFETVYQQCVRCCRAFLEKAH
#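 test system = LMPTP-A | amount = 0.625 nM LMPTP-A final | reagent = fluorogenic phosphatase substrate OMFP at 400 µM final | incubation = 50 min at room temperature | benchmarks = no-enzyme low control, uninhibited high control | medium = Bis-Tris pH 6.0, DTT, detergent | signal = fluorescence intensity of OMFP turnover product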
# SUMO1 PPI mod: modulators of human SUMO1-mediated protein-protein interactions; P63165; SUMO1 binding to a labelled peptide, TR-FRET, 1 h; inhibition, % at 20 µM; actives 0.33% (n = 360,000); AID 602429; in the data active = inhibition above about 37%
# Target sequence (P63165 whole entry, looked up): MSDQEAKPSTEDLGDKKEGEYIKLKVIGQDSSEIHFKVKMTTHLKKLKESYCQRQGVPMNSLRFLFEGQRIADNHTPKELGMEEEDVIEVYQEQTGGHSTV
# DNMT1 inh: blocks human DNA methyltransferase DNMT1 | P26358 | DNMT1 molecular beacon, Hinp1I cleavage, fluorescence | inhibition (reported as % activation of signal), % at 10 µM | actives 0.83% (n = 360,000) | AID 588458; in the data active = inhibition above about 50%
# Scp-1 inhibitor: inhibitors of human Scp-1 phosphatase. inhibition, % at 20 µM. actives 0.88% (n = 340,000). Recombinant Scp1, phosphopeptide, malachite green phosphate absorbance. Q9GZU7;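 active = inhibition above about 50% at 20 µM, limit read from the data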
# Target sequence (Q9GZU7 76-261 limits assumed): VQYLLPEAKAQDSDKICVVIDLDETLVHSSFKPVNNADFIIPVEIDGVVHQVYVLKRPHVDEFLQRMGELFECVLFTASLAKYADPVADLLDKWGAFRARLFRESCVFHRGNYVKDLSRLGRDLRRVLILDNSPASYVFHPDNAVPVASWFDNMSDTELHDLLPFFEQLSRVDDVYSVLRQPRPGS
#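 System: SCP-1 catalytic domain; Reagent: Phospho 17-mer peptide substrate; Doses: one concentration, 20 µM, with 1.0% DMSO; Incubation: 45 min room-temperature reaction, 5 min colour, 30 min stabiliser; Signal: Phosphate-binding colour reagent, absorbance read at 630 nm.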
# STEP inh conf: confirmation of human STEP phosphatase inhibitors; shares compounds with STEP block; recombinant STEP, OMFP fluorogenic substrate, fluorescence; inhibition, % at 20 µM; actives 32% (n = 520); AID 623866; call rule not given here
# Numbers stand for hits; . = inactive; / = not tested or not shown.
SMILES,STEP block,LMPTP block,SUMO1 PPI mod,DNMT1 inh,Scp-1 inhibitor,STEP inh conf
O=C(N/N=C/c1ccncc1)c1cccc(S(=O)(=O)Nc2ccc(Cl)cc2)c1,73.5,.,79.0,.,.,95.4
Nc1nc(O)c(N=Nc2ccc(S(N)(=O)=O)cc2)c(=O)[nH]1,/,/,/,/,.,/
O=C(Nc1nnc(-c2ccc(Cl)cc2)o1)c1nc2ccccc2s1,72,.,.,.,.,.
Cc1cccc(-c2nc(CS(=O)CC(=O)NC3CCCC(C)C3C)c(C)o2)c1 (centres undefined),.,.,.,.,.,/
Cc1ccc2nc(Nc3ccc(F)cc3)c3nncn3c2c1,45.1,.,.,.,.,.
COCCN(C(=S)Nc1ccc(OC)c(Cl)c1)C1CCN(C(C)C)CC1,71,.,.,.,.,.
Cc1cccc(C)c1NC(=S)N(Cc1ccco1)C1CCN(C(C)C)CC1,46.2,.,.,.,.,.
CCc1ccc(NC(=O)CCn2c(=O)c3cccn3c3ccccc32)cc1,.,.,.,.,.,/
O=C(Nc1cccc2nsnc12)c1cc2c(cc1Cl)Sc1nccn1S2(=O)=O,.,.,.,.,.,/
Cc1ccc(C)c(NC(=S)N(CCc2ccncc2)C(C)C)c1,.,.,.,.,.,/
COc1ccc(CCNc2ccc(C(CC(N)=O)NC(=O)c3ccc(Br)cc3)cc2[N+](=O)[O-])cc1 (centres undefined),.,.,.,.,.,/
CN1CCN(C(=S)c2ccc(Br)cc2)CC1,80.5,.,.,.,.,43.1
Cc1csc(NC(=O)CCCC(=O)O)c1-c1nc2ccccc2s1,92.7,.,.,.,.,.
Cc1ccc(N=C2NC(=O)/C(=C/c3cccnc3)S2)cc1C,45,.,.,.,.,.
COc1ccc(NC(=S)N(CCC(C)C)C2CCN(C(C)C)CC2)cc1Cl,98,.,.,.,.,79
COc1ccc(-c2csc(NC(=O)C3CCN(c4ncnc5sc(C)c(C)c45)CC3)n2)cc1OC,.,.,.,.,.,/
COc1ccc(C2Nc3ccccc3NC3=C2C(=O)CC(C)(C)C3)cc1OC (centres undefined),.,.,.,.,.,/
NC(=O)CC(NC(=O)Cc1ccc(Br)cc1)c1ccc(NCCc2ccccc2F)c([N+](=O)[O-])c1 (centres undefined),.,.,.,.,.,/
CCNc1nc(NCC)nc(NC(N)=S)n1,.,.,.,.,.,/
O=C(CSc1nnc(NC(=O)c2cccc(F)c2)s1)NC1CCCC1,.,.,.,.,.,/
COC(=O)c1c(NC(=O)Cc2ccccc2)sc2c1CC(C)(C)NC2(C)C,51,.,.,.,.,.
COC(=O)c1sccc1NC(=O)c1ccc(C#N)cc1,98.2,.,.,.,116.5,.
CC(OC(=O)CCc1ccccc1)C(=O)Nc1ccc(Cl)cn1 (centres undefined),.,.,.,.,.,/
O=c1c2c3c(sc2n(CCN2CCCC2)c(=O)n1Cc1ccco1)CCCCC3,.,.,.,.,.,/
CCOc1ccc(C(=O)Nc2nc(C)c(C(=O)OC)s2)cc1,79,.,.,.,.,.
SMILES,STEP block,LMPTP block,SUMO1 PPI mod,DNMT1 inh,Scp-1 inhibitor,STEP inh conf
CC(C)n1cnnc1SCC(=O)NNC(=O)COc1ccc(Cl)cc1,.,.,.,.,.,/
CCn1c(SCC(=O)N/N=C/C=C\c2ccccc2[N+](=O)[O-])nc2ccccc21,52,.,.,.,.,.
O=C(Nc1cccc2c(=O)[nH][nH]c(=O)c12)c1ccc([N+](=O)[O-])cc1,57,.,.,.,/,47
COc1ccc(F)cc1-c1cc(C(=O)NCc2ccccc2)[nH]n1,.,.,.,.,/,/
COc1ccccc1Nc1ccc([N+](=O)[O-])cc1N,47,.,.,.,.,40
CSc1ccc(C(=S)N2CCN(C)CC2)cc1,72.9,.,.,.,.,.
CC(=O)Nc1cc(-c2ccccc2N(C)C)cn2c(-c3ccccc3)cnc12,.,.,.,.,/,/
CC(C)NC(=O)C(=O)Nc1ccc2c(c1)N(S(=O)(=O)c1cccs1)CCC2,.,.,.,.,.,/
O=C1C(=O)N(CCCO)C(c2ccc(Br)cc2)/C1=C(\O)c1ccc(Br)cc1 (centres undefined),41.3,.,.,.,.,37.6
COCCn1c(SCCN2CCOCC2)nc2c1c(=O)[nH]c(=O)n2C,60,.,.,.,.,.
CCOC(=O)c1cccnc1SCC(=O)Nc1ccc(C)cc1,.,.,.,.,.,/
C=CCC[C@H](Cc1ccc(F)cc1)C(=O)OC[C@@H](Cc1c[nH]c2ccccc12)NC(=O)[C@@H](CC=C)CC(=O)N[C@@H](CO)Cc1ccccc1,.,.,.,.,.,/
COC(=O)C1CC(=O)c2ccsc2C1 (centres undefined),.,.,.,.,.,/
CCOC(=O)C(=N/O)/C(C)=N/NC(=O)C(=O)Nc1cc(Cl)ccc1Cl,51,.,.,.,.,.
OC[C@@H]1CN(Cc2ccc(-c3ccccc3)cc2)C[C@H](n2cnc3c(N4CCOCC4)ncnc32)O1,.,.,.,.,/,/
Cc1ccccc1C(=O)NCCCCc1ccccc1,46,.,.,.,.,.
O=c1ccc2cc3c4c(c2o1)CCCN4CCC3,.,.,.,.,.,/
CC(=O)c1cc(C(=O)N2CCc3c([nH]c4ccccc34)C2C2CCCCC2)[nH]n1 (centres undefined),.,.,.,.,.,/
Cn1cc(CC(=O)Nc2cccc(C#N)c2)c2ccccc21,45.5,.,.,.,.,29.9
CCCN(CC(=O)Nc1ccccc1OC)C(=O)Cc1ccc2c(c1)CCC2,71,.,.,.,.,46
O=C(OCC(=O)N1CCC(Cc2ccccc2)CC1)c1cc(Br)ccc1O,.,.,.,.,.,/
CSc1ccc(C(=S)N2CCN(CCO)CC2)cc1,54,.,.,.,.,.
COc1ccc(NC(=O)CN2C(=O)COc3ccc(C)cc32)c(OC)c1,72.3,.,.,.,.,.
COCCCn1c(=NC(=O)c2ccccc2)c(C#N)cc2c(=O)n3cccc(C)c3nc21,.,.,.,.,.,/
COCCCN(C(=S)Nc1c(C)cc(C)cc1C)C(C)c1ccccn1 (centres undefined),46,.,.,.,.,25
CCOC(=O)C1CCN(C(=O)Nc2ccc3c(c2)nc(C)n3C)CC1,.,.,.,.,.,/
COc1ccccc1NS(=O)(=O)c1ccc(NN=C2CCCCC2)c([N+](=O)[O-])c1,92.1,.,.,.,.,.
COc1cc(Cl)ccc1NC(=S)N(CCN1CCOCC1)C1CCN(C(C)=O)CC1,51.3,.,.,.,.,.
S=C(NCCCN1CCOCC1)Nc1ccc(-c2nc3ccccc3[nH]2)cc1,65,.,.,.,.,40
N#Cc1cnc(SCC(=O)NNC(=O)COc2cccc3ccccc23)nc1N,100,.,.,.,.,.
